# Reference: paper PMC6469399 (Chemistry (Weinheim an der Bergstrasse, Germany), 2019)
# Key:
# [1] = target: T1, F508del-CFTR (Homo sapiens, UniProt P13569, DEL508-508); experiment: TECC; format: cell-based; conditions: F508del CFBE41o- cells; % activity of the 3 μM VX-809 response
# How it was run: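 F508del CFBE41o- monolayers were pre-incubated 24 h with a range of test-compound concentrations, with DMSO as vehicle and 3 μM VX-809 as positive control in every experiment. Equivalent current (ΔIeq) was recorded as AUC after forskolin (10 μM) + VX-770 (1 μM) stimulation, then CFTRinh-172 (20 μM) inhibition. Response is expressed as % of VX-809 response; n = 3–5; two-way ANOVA with Tukey test versus vehicle.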
# [2] = target: T2, WT-CFTR (Homo sapiens, UniProt P13569); experiment: Ussing chamber potentiation assay, WT CFBE41o- monolayers; format: cell-based
# [3] = target: T1, F508del-CFTR; format: cell-based
# [4] = target: T3, G551D-CFTR (Homo sapiens, UniProt P13569, G551D); experiment: Ussing chamber potentiation assay, Fischer Rat Thyroid; format: cell-based
# [5] = target: T3, G551D-CFTR; experiment: Ussing chamber potentiation assay, G551D CFBE41o- monolayers; format: cell-based
# [6] = target: T2, WT-CFTR; experiment: Patch clamp analysis, macroscopic currents in excised inside-out patch; format: biochemical
# [7] = Metabolic stability in human hepatic microsomes; format: in vitro ADME
Compound,Maximal Response [1] [%],EC50 [2] [nM],"Maximal Response WT CFBE ([2]; WT CFBE41o-, % activity of the VX-770 response, Inactive = no statistically significant response above DMSO vehicle) [%]",EC50 [3] [nM],EC50 [4] [nM],"Maximal Response G551D FRT ([4]; G551D FRT cells, % activity of the VX-770 response, Inactive = no statistically significant response above DMSO vehicle) [%]",EC50 [5] [nM],"Maximal Response G551D CFBE ([5]; G551D CFBE41o-, % activity of the VX-770 response, Inactive = no statistically significant response above DMSO vehicle) [%]",EC50 [6] [nM],"increase of current at lowest dose tested ([6]; WT-CFTR patch clamp, 0.2 nM)","CLHEP, predicted hepatic clearance, human ([7]; calculated from CLINT, human) [mL min^−1 kg ^−1]","CLINT, intrinsic clearance in human hepatic microsomes ([7]; human hepatic microsomes) [mL min^−1 kg ^−1]"
COc1ccc(C2(C(=O)Nc3ccc(C)c(-c4cccc(C(=O)O)c4)n3)CC2)cc1 [compound 33],49.9,–,–,–,–,–,–,–,–,–,–,–
"CC(C)(C)c1cc(C(C)(C)C)c(NC(=O)c2c[nH]c3ccccc3c2=O)cc1O [VX-770, Ivacaftor]",–,36.5 ± 21.3,100.0,1890 ± 1390,428 ± 167,100.0,77.7 ± 27.2,100.0,1.3 ± 0.3,~ 12%,14.4,45.6
